Key:
D(3) dopamine receptor = D(3) dopamine receptor (Homo sapiens, UniProt P35462); assay: Agonist activity at human recombinant dopamine D3 receptor expressed in CHO cells assessed as inhibition of forskolin-stimulated cAMP accumulation; type: functional, cell-based
D(2) dopamine receptor = D(2) dopamine receptor (Homo sapiens, UniProt P14416); assay: Agonist activity at human recombinant dopamine D2 receptor expressed in rat pituitary cells assessed as inhibition of forskolin-stimulated cAMP accumulation; type: functional, cell-based, Pituitary gland cell
[1] = Stability in human hepatocytes; type: ADME, cell-based, Liver, Hepatocyte
Outline: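 Rat, dog and human hepatocyte incubations; read-out was the disappearance half-life of parent compound, in minutes.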

D(3) dopamine receptor, sequence (P35462 whole entry): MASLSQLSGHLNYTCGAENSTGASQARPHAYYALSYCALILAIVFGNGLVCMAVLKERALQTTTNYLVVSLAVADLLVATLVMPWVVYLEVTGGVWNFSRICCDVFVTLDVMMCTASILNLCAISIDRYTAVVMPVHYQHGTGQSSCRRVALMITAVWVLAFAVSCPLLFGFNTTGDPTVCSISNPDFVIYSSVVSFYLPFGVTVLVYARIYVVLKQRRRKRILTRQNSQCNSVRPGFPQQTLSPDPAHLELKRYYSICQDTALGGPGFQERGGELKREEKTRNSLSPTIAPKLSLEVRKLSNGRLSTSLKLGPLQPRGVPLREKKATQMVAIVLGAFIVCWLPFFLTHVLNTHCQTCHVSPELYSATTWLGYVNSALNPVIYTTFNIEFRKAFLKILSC
D(2) dopamine receptor, sequence (P14416 whole entry): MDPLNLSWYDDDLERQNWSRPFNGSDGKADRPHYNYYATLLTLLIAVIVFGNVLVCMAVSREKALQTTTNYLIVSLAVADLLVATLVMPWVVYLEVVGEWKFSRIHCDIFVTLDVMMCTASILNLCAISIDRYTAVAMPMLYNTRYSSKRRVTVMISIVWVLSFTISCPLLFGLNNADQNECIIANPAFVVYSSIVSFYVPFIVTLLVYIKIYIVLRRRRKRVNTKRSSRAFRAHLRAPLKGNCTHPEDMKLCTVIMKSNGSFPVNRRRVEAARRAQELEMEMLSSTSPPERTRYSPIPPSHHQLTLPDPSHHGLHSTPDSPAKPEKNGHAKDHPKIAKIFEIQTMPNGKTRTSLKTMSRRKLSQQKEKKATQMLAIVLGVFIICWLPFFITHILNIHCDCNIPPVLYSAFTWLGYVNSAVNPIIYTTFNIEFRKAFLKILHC

Row | SMILES | EC50 (D(3) dopamine receptor) [µM] | EC50 (D(2) dopamine receptor) [µM] | half-life [1] [min] | Emax (D(3) dopamine receptor) [%]
1 | CCCN1CCOC(c2ccc(O)cc2)C1 (centres undefined) | > 1 |  |  | 
2 | CCCN1CCO[C@@H](c2cc(O)cc(O)c2)C1 | > 10 | > 10 |  | 
3 | CCN1CCOC(c2cccc(O)c2)C1 (centres undefined) | 0.547 | > 30 |  | 
4 | CCCN1CCOC(c2cccc(SC)c2)C1 (centres undefined) | > 1 | > 10 |  | 
5 | CCCN1CCOC(c2cccc(C(=O)O)c2)C1 (centres undefined) | > 1 | > 10 |  | 
6 | CCCN1CCOC(c2cccc(-c3nnc[nH]3)c2)C1 (centres undefined) | > 1 |  |  | 
7 | CCCN1CCOC(c2cc(O)cc(C#N)c2)C1 (centres undefined) | > 10 |  |  | 
8 | CCCN1CCOC(c2ccc(CO)c(O)c2)C1 (centres undefined) | > 5.9 |  |  | 
9 | CCCN1CCO[C@H](c2ccc(F)c(O)c2)C1 | 0.036 | > 10 | 21 | > 90
10 | CCCN1CCOC(c2ccc(O)c(C(C)=O)c2)C1 (centres undefined) | > 1 |  |  | 
11 | CCCN1CCOC(c2ccc(O)c(-n3cnnc3)c2)C1 (centres undefined) | > 1 |  |  | 
12 | CCCN1CCOC(c2cc(O)ccc2Br)C1 (centres undefined) | > 10 |  |  | 
